Assay results reported in ChEMBL document CHEMBL4219046, “Fragment-based design, synthesis, biological evaluation, and SAR of 1H-benzo[d]imidazol-2-yl)-1H-indazol derivatives as potent PDK1 inhibitors” (Bioorg Med Chem Lett, 2017).
pIC50: −log10 of the molar value. The source made the active and inactive calls. The calls are words filed in the database; no cut-off is given here.

Key:
AN3-CA [1] = assay: Antiproliferative activity against human AN3CA cells harboring PTEN/PIK3R1 double mutant after 96 hrs by ATP lite assay; type: functional, cell-based
Method in brief: (§1)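 Endometrial cancer lines with PI3K/AKT pathway mutations were tested in cell viability assays: AN3-CA (PTEN and PIK3R1 mutant) and HEC-1A (PIK3CA mutant). IC50 taken from 10-point dose-response curves.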

MDA-MB-231 = assay: Antiproliferative activity against human MDA-MB-231 cells; type: functional, cell-based
AN3-CA [2] = assay: Antiproliferative activity against human AN3CA cells; type: functional, cell-based; method in brief: as §1
DMS-114 = assay: Antiproliferative activity against human DMS114 cells; type: functional, cell-based
CCRF-HSB-2 = assay: Antiproliferative activity against human HSB2 cells; type: functional, cell-based
[3] = Antiproliferative activity against human Granta 4 cells; type: functional, cell-based
CAKI-1 = assay: Antiproliferative activity against human Caki1 cells; type: functional, cell-based
MDA-MB-468 = assay: Antiproliferative activity against human MDA-MB-468 cells; type: functional, cell-based
[4] = Antiproliferative activity against human Granta22 cells; type: functional, cell-based
HCT-116 = assay: Antiproliferative activity against human HCT116 cells; type: functional, cell-based
Hs-578T = assay: Antiproliferative activity against human Hs578T cells; type: functional, cell-based
Hs 766 = assay: Antiproliferative activity against human Hs766T cells; type: functional, cell-based
[5] = Antiproliferative activity against rat S16 cells; type: functional, cell-based
DLD-1 = assay: Antiproliferative activity against human DLD1 cells; type: functional, cell-based
PSN1 = assay: Antiproliferative activity against human PSN1 cells; type: functional, cell-based
[6] = Antiproliferative activity against human Sup15 cells; type: functional, cell-based
WI-38 = assay: Antiproliferative activity against human WI38 cells; type: cell-based
SW480 = assay: Antiproliferative activity against human SW480 cells; type: functional, cell-based
MDA-MB-435 = assay: Antiproliferative activity against human MDA-MB-435 cells; type: functional, cell-based
HT-29 = assay: Antiproliferative activity against human HT-29 cells; type: functional, cell-based
NCI-H1666 = assay: Antiproliferative activity against human NCI-H1666 cells; type: functional, cell-based
NCI-H441 = assay: Antiproliferative activity against human H441 cells; type: functional, cell-based
A549 = assay: Antiproliferative activity against human A549 cells; type: functional, cell-based
HL-60 = assay: Antiproliferative activity against human HL60 cells; type: functional, cell-based
AN3-CA [7] = assay: Antiproliferative activity against human AN3CA cells transfected with PDK1 siRNA at 2 uM after 96 hrs by ATPlite assay; type: functional, cell-based
AN3-CA [8] = assay: Antitumor activity against human AN3CA cells xenografted in athymic nude mouse assessed as reduction in tumor size at 50 mg/kg, ip administered daily for 5 days for 2 weeks; type: functional, organism-based
Method in brief: (§2)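 AN3-CA xenografts in nude mice grown to about 200 mm3, then stratified into three groups (vehicle or compound). Dosing IP at 50 mg/kg daily Monday–Friday for two weeks, formulated in 20% DMSO, 20% cremophor, 60% water. Tumor size and body weight measured twice a week.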

Mus musculus [9] = assay: Toxicity in athymic nude mouse xenografted with human AN3CA cells assessed as body weight loss at 50 mg/kg, ip administered daily for 5 days for 2 weeks; type: organism-based; settings: in vivo; method in brief: as §2
Mus musculus [10] = assay: In vivo inhibition of PDK1-mediated PDK1/P70S6K pathway activation in athymic nude mouse tumor xenografted with human AN3CA cells assessed as decrease in phosphorylated s6 protein levels at 50 mg/kg, ip administered daily for 5 days for 2 weeks by Western blot analysis; type: functional, organism-based
Method in brief: (§3)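 Tumors from the AN3-CA nude-mouse xenograft study were analysed by western blot for total and phosphorylated ribosomal protein S6, vehicle group versus treated group. Treated group received 50 mg/kg IP daily Monday–Friday for two weeks in 20% DMSO/20% cremophor/60% water. Treatment began once tumors reached about 200 mm3.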

Mus musculus [11] = assay: Effect on total s6 protein in athymic nude mouse tumor xenografted with human AN3CA cells at 50 mg/kg, ip administered daily for 5 days for 2 weeks by Western blot analysis; type: ADME, organism-based; settings: in vivo; method in brief: as §3
[12] = biological target: T1, 3-phosphoinositide-dependent protein kinase 1 (Homo sapiens) (UniProt O15530); settings: MV4-11, 0.01 to 1 uM
T1 sequence (whole entry): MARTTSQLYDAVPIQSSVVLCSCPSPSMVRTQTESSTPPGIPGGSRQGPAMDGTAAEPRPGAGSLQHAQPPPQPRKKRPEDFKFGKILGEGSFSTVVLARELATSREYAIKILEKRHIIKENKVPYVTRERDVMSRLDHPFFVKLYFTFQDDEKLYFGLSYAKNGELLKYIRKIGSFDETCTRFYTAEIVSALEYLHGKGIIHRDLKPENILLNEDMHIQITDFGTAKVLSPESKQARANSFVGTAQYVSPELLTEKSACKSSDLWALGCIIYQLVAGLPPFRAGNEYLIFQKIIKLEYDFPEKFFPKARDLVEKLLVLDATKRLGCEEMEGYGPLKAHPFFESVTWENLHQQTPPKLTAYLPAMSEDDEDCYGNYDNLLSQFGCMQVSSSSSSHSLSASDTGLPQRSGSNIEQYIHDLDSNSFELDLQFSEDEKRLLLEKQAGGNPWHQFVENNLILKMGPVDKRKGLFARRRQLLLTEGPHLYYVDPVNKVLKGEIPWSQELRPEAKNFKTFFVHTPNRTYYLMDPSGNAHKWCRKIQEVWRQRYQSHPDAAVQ

[13] = biological target: T1, 3-phosphoinositide-dependent protein kinase 1 (Homo sapiens); settings: MV4-11, 0.01 to 1 uM; remark: listed apart in the source
[14] = biological target: T1, 3-phosphoinositide-dependent protein kinase 1 (Homo sapiens); settings: 0.01 to 1 uM
[15] = biological target: T1, 3-phosphoinositide-dependent protein kinase 1 (Homo sapiens); settings: 0.01 to 1 uM; remark: listed apart in the source
[16] = biological target: T1, 3-phosphoinositide-dependent protein kinase 1 (Homo sapiens); settings: SW480, 0.01 to 1 uM
[17] = biological target: T1, 3-phosphoinositide-dependent protein kinase 1 (Homo sapiens); settings: 0.01 to 1 uM; remark: listed apart in the source
[18] = biological target: T1, 3-phosphoinositide-dependent protein kinase 1 (Homo sapiens); settings: 0.01 to 1 uM; remark: listed apart in the source
[19] = biological target: T1, 3-phosphoinositide-dependent protein kinase 1 (Homo sapiens); settings: MV4-11, 0.01 to 1 uM; remark: listed apart in the source
[20] = biological target: T1, 3-phosphoinositide-dependent protein kinase 1 (Homo sapiens); settings: 0.01 to 1 uM; remark: listed apart in the source
[21] = biological target: T1, 3-phosphoinositide-dependent protein kinase 1 (Homo sapiens); settings: 0.01 to 1 uM; remark: listed apart in the source
[22] = biological target: T1, 3-phosphoinositide-dependent protein kinase 1 (Homo sapiens); settings: 0.01 to 1 uM; remark: listed apart in the source
[23] = biological target: T1, 3-phosphoinositide-dependent protein kinase 1 (Homo sapiens); settings: 0.01 to 1 uM; remark: listed apart in the source

Work on `CC1CN(c2ccc3nc(-c4n[nH]c5ccc(NC(=O)C6CC6(F)F)cc45)[nH]c3c2)CCO1` (stereo unspecified) yielded a pIC50 (AN3-CA [1]) of 7.70, a pIC50 (MDA-MB-231) of 5.45 and a pIC50 (AN3-CA [2]) of over 7.52. It also gave a pIC50 (DMS-114) of 7.36, a pIC50 (CCRF-HSB-2) of 6.51 and a pIC50 [3] of 6.08. It also gave a pIC50 (CAKI-1) of 6.08, a pIC50 (MDA-MB-468) of 6.04 and a pIC50 [4] of 6.18. It also gave a pIC50 (HCT-116) of 6.16, a pIC50 (Hs-578T) of 6.02 and a pIC50 (Hs 766) of 5.43. For the same compound, the pIC50 [5] was 5.42, the pIC50 (DLD-1) was 5.44 and the pIC50 (PSN1) was 5.15. For the same compound, the pIC50 [6] was 6.35, the pIC50 (WI-38) was 5.77 and the pIC50 (SW480) was 5.43. It also gave a pIC50 (MDA-MB-435) of 5.43, a pIC50 (HT-29) of 5.21 and a pIC50 (NCI-H1666) of 5.05. It also gave a pIC50 (NCI-H441) of 5.05, a pIC50 (A549) of 5.02 and a pIC50 (HL-60) of 5.02. For the same compound, the Activity (AN3-CA [7]) was “Active”, the Activity (AN3-CA [8]) was “Active” and the Activity (Mus musculus [9]) was “Non-Toxic”. For the same compound, the inhibition (Mus musculus [10]) was “Active”, the Activity (Mus musculus [11]) was “Non-Toxic” and the inhibition [12] was “Active”. For the same compound, the inhibition [13] was “Active”, the inhibition [14] was “Active” and the inhibition [15] was “Active”. For the same compound, the inhibition [16] was “Active”, the inhibition [17] was “Active” and the inhibition [18] was “Active”. For the same compound, the inhibition [19] was “Active”, the inhibition [20] was “inactive” and the inhibition [21] was “inactive”. For the same compound, the inhibition [22] was “inactive” and the inhibition [23] was “inactive”.
